Data reported in PMC8992017 (Journal of medicinal chemistry, 2019).
“Also recorded” adds a separate entry of the source. Blank lines part the entries; values can stand above or below the compound they belong to.

Assays:
ISRE [1] = experiment: ISRE activity in ISRE-bla THP-1 reporter cells; type: cell-based; details: for ISRE activity (in words): compound 5 μM + IFN-α, compared with compound 1
Procedure, shortened: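 ISRE-bla THP-1 cells at 5×10^4/well in RPMI with 10% dialyzed FBS, 0.1 mM non-essential amino acids, 1 mM pyruvate and pen/strep. Test compound (1 mM DMSO stock) was diluted in IFN-α medium, giving final 5 μM compound ([…]) and final 100 U/mL IFN-α. Incubation 16 h, then CCF4-AM FRET substrate 3 h at RT in the dark. Excitation 405 nm; background-subtracted 465/535 nm emission ratio. Two-point normalized: reference sulfonamide + IFN-α = 200%, IFN-α alone = 100%; mean ± SEM.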

[2] = Stability of compound in DMSO stock and in assay media; type: physicochemical
NF-κB [3] = details: compound alone, without LPS; cited from earlier work
NF-κB [4] = experiment: NF-κB activation in THP1-Blue NF-κB reporter cells; type: cell-based; details: for NF-κB activity (in words): compound 5 μM + LPS, compared with compound 1
Procedure, shortened: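 THP1-Blue NF-κB cells at 10^5/well in RPMI with 10% FBS, pen/strep and Normocin. Test compound (1 mM DMSO stock) was diluted into LPS medium, giving final 5 μM compound ([…]), with LPS co-added. After 20 h, supernatant SEAP was measured colorimetrically with QuantiBlue at 630 nm. Two-point normalized: reference sulfonamide + LPS = 200%, LPS alone = 100%; mean ± SEM.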

[5] = test system: C57BL/6 (wild-type, WT) mice; type: in vivo; details: for systemic toxicity, as indicated by behavior change or weight loss (in words): mice co-immunized with MPLA, ovalbumin and compound; for OVA-specific IgG antibody titers versus MPLA alone (in words): mice, n=8 per group, intramuscular, ovalbumin 20 μg/animal + MPLA + compound, days 0 and 21
Procedure, shortened: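 Female/male not stated; C57BL/6 wild-type mice aged 7–9 weeks, 8 per group. Test compound mixed with ovalbumin (20 μg/animal) and MPLA and injected into the gastrocnemius muscle on days 0 and 21. Mice then bled, and serum OVA-specific IgG titres measured by ELISA. Data given as mean ± SEM.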

ISRE [6] = details: compound alone, without IFN-α; cited from earlier work

stability of stock in DMSO (in words) [2]: stable
SMILES: CCOc1ccc(S(=O)(=O)N(C(C)=O)c2cc(OC)c(Cl)cc2OC)cc1 [Compound 48, N-(4-chloro-2,5-dimethoxyphenyl)-N-((4-ethoxyphenyl)sulfonyl)acetamide]
ISRE activity (in words) (ISRE [1]): active

SMILES: CCOc1ccc(S(=O)(=O)Nc2cc(OC)c(Cl)cc2OC)cc1 [Compound 1, N-(4-chloro-2,5-dimethoxyphenyl)-4-ethoxybenzenesulfonamide]
mean emission ratio in ISRE assay (ISRE [1]; compound 1 + IFN-α, raw value used for normalization, mean ± SEM): 1.88 ± 0.04 µg/mL | NF-κB activity when tested alone (in words) (NF-κB [3]): did not possess any NF-κB or ISRE activity | mean SEAP response in NF-κB assay (NF-κB [4]; compound 1 + LPS, raw value used for normalization, mean ± SEM): 3.44 ± 0.08 µg/mL | systemic toxicity, as indicated by behavior change or weight loss (in words) [5]: without demonstrable systemic toxicity | OVA-specific IgG antibody titers versus MPLA alone (in words) [5]: statistically significant increases | ISRE activity when tested alone (in words) (ISRE [6]): did not possess any NF-κB or ISRE activity

SMILES: C#CCOc1ccc(S(=O)(=O)Nc2cc(OC)c(Cl)cc2OC)cc1 [Compound 15, N-(4-chloro-2,5-dimethoxyphenyl)-4-(prop-2-yn-1-yloxy)benzenesulfonamide]
ISRE activity (in words) (ISRE [1]): inactive | NF-κB activity (in words) (NF-κB [4]): inactive

SMILES: COc1cccc(S(=O)(=O)Nc2cc(OC)c(Cl)cc2OC)c1 [Compound 23, N-(4-chloro-2,5-dimethoxyphenyl)-3-methoxybenzenesulfonamide]
ISRE activity (in words) (ISRE [1]): none of these molecules was active | NF-κB activity (in words) (NF-κB [4]): none of these molecules was active

SMILES: COc1cc(NS(=O)(=O)c2ccc(CN)cc2)c(OC)cc1Cl [Compound 21, 4-(aminomethyl)-N-(4-chloro-2,5-dimethoxyphenyl)benzenesulfonamide]
ISRE activity (in words) (ISRE [1]): either weakly active or completely inactive | NF-κB activity (in words) (NF-κB [4]): either weakly active or completely inactive

SMILES: CCCOc1ccc(S(=O)(=O)Nc2cc(OC)c(Cl)cc2OC)cc1 [Compound 13, N-(4-chloro-2,5-dimethoxyphenyl)-4-propoxybenzenesulfonamide]
ISRE activity (in words) (ISRE [1]): weakly active | NF-κB activity (in words) (NF-κB [4]): weakly active

SMILES: CCOc1ccc(S(=O)(=O)N(C)c2cc(OC)c(Cl)cc2OC)cc1 [Compound 33, N-(4-chloro-2,5-dimethoxyphenyl)-4-ethoxy-N-methylbenzenesulfonamide]
systemic toxicity, as indicated by behavior change or weight loss (in words) [5]: without demonstrable systemic toxicity | OVA-specific IgG antibody titers versus MPLA alone (in words) [5]: statistically significant increases

SMILES: CCNC(=O)CCCN(c1cc(OC)c(Cl)cc1OC)S(=O)(=O)c1ccc(OCC)cc1 [Compound 54, 4-((N-(4-chloro-2,5-dimethoxyphenyl)-4-ethoxyphenyl)sulfonamido)-N-ethylbutanamide]
ISRE activity (in words) (ISRE [1]): reduction in ISRE activity | NF-κB activity (in words) (NF-κB [4]): retaining the NF-κB activity

SMILES: CCOc1ccc(S(=O)(=O)N(c2cc(OC)c(Cl)cc2OC)C(C)C)cc1 [Compound 40, N-(4-chloro-2,5-dimethoxyphenyl)-4-ethoxy-N-isopropylbenzenesulfonamide]
ISRE activity (in words) (ISRE [1]): retaining ISRE activity | NF-κB activity (in words) (NF-κB [4]): eliminated the NF-κB activity

SMILES: CCOc1ccc(S(=O)(=O)N(CCCC(=O)O)c2cc(OC)c(Cl)cc2OC)cc1 [Compound 53, 4-((N-(4-chloro-2,5-dimethoxyphenyl)-4-ethoxyphenyl)sulfonamido)butanoic acid]
ISRE activity (in words) (ISRE [1]): reduction in ISRE activity | NF-κB activity (in words) (NF-κB [4]): retaining the NF-κB activity

SMILES: CCCCOc1ccc(S(=O)(=O)Nc2cc(OC)c(Cl)cc2OC)cc1 [Compound 14, 4-Butoxy-N-(4-chloro-2,5-dimethoxyphenyl)benzenesulfonamide]
ISRE activity (in words) (ISRE [1]): gradual loss of activity | NF-κB activity (in words) (NF-κB [4]): gradual loss of activity

SMILES: COc1cc(NS(=O)(=O)c2ccc(CNC(=O)OC(C)(C)C)cc2)c(OC)cc1Cl [Compound 20, tert-butyl (4-(N-(4-chloro-2,5-dimethoxyphenyl)sulfamoyl)benzyl)carbamate]
ISRE activity (in words) (ISRE [1]): either weakly active or completely inactive | NF-κB activity (in words) (NF-κB [4]): either weakly active or completely inactive

SMILES: CCOc1ccc(S(=O)(=O)Nc2cc(OC)c(N=[N+]=[N-])cc2OC)cc1 [Compound 59, N-(4-azido-2,5-dimethoxyphenyl)-4-ethoxybenzenesulfonamide]
ISRE activity (in words) (ISRE [1]): potent | NF-κB activity (in words) (NF-κB [4]): potent

SMILES: CCOc1ccc(S(=O)(=O)Nc2ccc(Cl)c(OC)c2)cc1 [Compound 4, N-(4-chloro-3-methoxyphenyl)-4-ethoxybenzenesulfonamide]
ISRE activity (in words) (ISRE [1]): complete loss of activity | NF-κB activity (in words) (NF-κB [4]): complete loss of activity

SMILES: C#CCN(c1cc(OC)c(Cl)cc1OC)S(=O)(=O)c1ccc(OCC)cc1 [Compound 42, N-(4-chloro-2,5-dimethoxyphenyl)-4-ethoxy-N-(prop-2-yn-1-yl)benzenesulfonamide]
ISRE activity (in words) (ISRE [1]): retained activity almost equivalent to that of compound 1 | NF-κB activity (in words) (NF-κB [4]): retained activity almost equivalent to that of compound 1

SMILES: COc1ccc(S(=O)(=O)Nc2cc(OC)c(Cl)cc2OC)cc1N [Compound 60, 3-Amino-N-(4-chloro-2,5-dimethoxyphenyl)-4-methoxybenzenesulfonamide]
ISRE activity (in words) (ISRE [1]): resurgence of activity | NF-κB activity (in words) (NF-κB [4]): resurgence of activity

SMILES: C#CCN(c1cc(OC)c(N=[N+]=[N-])cc1OC)S(=O)(=O)c1ccc(OCC)cc1 [Compound 62, N-(4-azido-2,5-dimethoxyphenyl)-4-ethoxy-N-(prop-2-yn-1-yl)benzenesulfonamide]
ISRE activity (in words) (ISRE [1]): very potent | NF-κB activity (in words) (NF-κB [4]): very potent

SMILES: COc1cc(NS(=O)(=O)c2ccccc2OC)c(OC)cc1Cl [Compound 24, N-(4-chloro-2,5-dimethoxyphenyl)-2-methoxybenzenesulfonamide]
ISRE activity (in words) (ISRE [1]): none of these molecules was active | NF-κB activity (in words) (NF-κB [4]): none of these molecules was active

SMILES: CCOC(=O)CCCN(c1cc(OC)c(Cl)cc1OC)S(=O)(=O)c1ccc(OCC)cc1 [Compound 50, Ethyl 4-((N-(4-chloro-2,5-dimethoxyphenyl)-4-ethoxyphenyl)sulfonamido)butanoate]
ISRE activity (in words) (ISRE [1]): retained dual NF-κB and ISRE activities | NF-κB activity (in words) (NF-κB [4]): retained dual NF-κB and ISRE activities

SMILES: CCOc1ccc(S(=O)(=O)N(CCCO)c2cc(OC)c(Cl)cc2OC)cc1 [Compound 51, N-(4-chloro-2,5-dimethoxyphenyl)-4-ethoxy-N-(3-hydroxypropyl)benzenesulfonamide]
ISRE activity (in words) (ISRE [1]): retained activity in both the assays | NF-κB activity (in words) (NF-κB [4]): retained activity in both the assays

SMILES: CCOc1ccc(S(=O)(=O)N(CCc2ccccc2)c2cc(OC)c(Cl)cc2OC)cc1 [Compound 47, N-(4-chloro-2,5-dimethoxyphenyl)-4-ethoxy-N-phenethylbenzenesulfonamide]
ISRE activity (in words) (ISRE [1]): potent analogs | NF-κB activity (in words) (NF-κB [4]): potent analogs

SMILES: CCOc1ccc(S(=O)(=O)Nc2cc(OC)c(Cl)c(OC)c2)cc1 [Compound 8, N-(4-chloro-3,5-dimethoxyphenyl)-4-ethoxybenzenesulfonamide]
ISRE activity (in words) (ISRE [1]): complete loss of activity; also recorded: slightly skewed ISRE activity | NF-κB activity (in words) (NF-κB [4]): complete loss of activity
